# According to ChEMBL document CHEMBL4699588, “Structure-Activity Relationships of Noncovalent Immunoproteasome β5i-Selective Dipeptides” (J Med Chem, 2020):
# Active and inactive are the calls of the source. The rule behind the calls is not given here.
# Biological target: T1, Proteasome subunit beta type-8 (Homo sapiens, UniProt P28062)
# T1 sequence (P28062 whole entry): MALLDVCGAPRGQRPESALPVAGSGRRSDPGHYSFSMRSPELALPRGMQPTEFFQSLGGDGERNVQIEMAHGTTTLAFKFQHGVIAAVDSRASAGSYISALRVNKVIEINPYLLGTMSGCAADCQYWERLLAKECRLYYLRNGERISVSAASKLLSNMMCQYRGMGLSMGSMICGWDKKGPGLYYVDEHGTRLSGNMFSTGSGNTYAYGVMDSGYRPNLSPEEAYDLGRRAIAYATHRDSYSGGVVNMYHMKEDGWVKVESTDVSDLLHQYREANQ
# Assay: Inhibition of human 20S immunoproteasome beta 5 chymotrypsin-like activity
# Conditions: not given
# Outline: (§1)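 Purified human proteasomes were used in a 96-well format assay: immunoproteasome i-20S from PBMC and constitutive c-20S from red blood cells. The readout was fluorogenic AMC peptide substrate cleavage on a plate reader, and IC50 values were determined from it.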
row,SMILES,IC50
1,COC[C@H](NC(=O)[C@H](CC(=O)NOC(C)(C)C)NC(=O)CCc1ccccc1)C(=O)NCc1cccc(OC)c1OC,479 nM
2,C[C@H](NC(=O)[C@H](CCC(=O)NC(C)(C)C)NC(=O)CCc1ccccc1)C(=O)NCc1ccc(F)c2ccccc12,1.6 nM
3,COC[C@H](NC(=O)CCc1ccccc1)C(=O)N[C@@H](C)C(=O)NCc1cccc2ccccc12,21700 nM
4,COC[C@H](NC(=O)[C@H](CC(=O)NOC(C)(C)C)NC(=O)CCc1ccccc1)C(=O)NCc1cccc2cccnc12,83.7 nM
5,C[C@H](NC(=O)[C@H](CC(=O)NOC(C)(C)C)NC(=O)CCc1ccccc1)C(=O)NCc1cccc2[nH]ccc12,28.4 nM
6,COC[C@H](NC(=O)[C@H](CC(=O)NOC(C)(C)C)NC(=O)CCc1ccccc1)C(=O)NCc1cccc2c1NCCC2,501 nM
7,C[C@H](NC(=O)[C@H](CC(=O)NOC(C)(C)C)NC(=O)CCc1ccccc1)C(=O)NCc1cccc2ncccc12,1160 nM
8,COC[C@H](NC(=O)[C@H](CC(=O)NOC(C)(C)C)NC(=O)CCc1ccccc1)C(=O)NCc1cccc(OC)c1,14.4 nM
9,C[C@H](NC(=O)[C@H](CC(=O)NOC(C)(C)C)NC(=O)CCc1ccccc1)C(=O)NCc1ccnc2ccccc12,2620 nM

# Biological target: T2, Proteasome Macropain subunit MB1 (Homo sapiens, UniProt P28074)
# T2 sequence (P28074 whole entry): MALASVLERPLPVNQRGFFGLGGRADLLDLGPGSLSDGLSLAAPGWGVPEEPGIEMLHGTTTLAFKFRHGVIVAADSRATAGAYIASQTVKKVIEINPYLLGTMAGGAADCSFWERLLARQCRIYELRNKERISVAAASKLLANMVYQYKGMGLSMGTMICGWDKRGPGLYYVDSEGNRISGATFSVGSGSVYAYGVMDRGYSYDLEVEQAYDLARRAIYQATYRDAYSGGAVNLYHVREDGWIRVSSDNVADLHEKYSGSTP
# Assay: Inhibition of human constitutive 20S proteasome beta 5 chymotrypsin-like activity
# Conditions: not given
# Outline: as §1
row,SMILES,IC50
1,COC[C@H](NC(=O)[C@H](CC(=O)NOC(C)(C)C)NC(=O)CCc1ccccc1)C(=O)NCc1cccc(OC)c1OC,980 nM
2,COC[C@H](NC(=O)CCc1ccccc1)C(=O)N[C@@H](C)C(=O)NCc1cccc2ccccc12,> 100000 nM
3,COC[C@H](NC(=O)[C@H](CC(=O)NOC(C)(C)C)NC(=O)CCc1ccccc1)C(=O)NCc1cccc2cccnc12,1040 nM
4,COC[C@H](NC(=O)[C@H](CC(=O)N1CCC1)NC(=O)CCc1ccccc1)C(=O)NCc1cccc2ccccc12,> 100000 nM
5,NC(=O)C[C@H](NC(=O)CCc1ccccc1)C(=O)N[C@@H](Cc1ccc(F)cc1)C(=O)NCc1cccc2ccccc12,> 100000 nM
6,C[C@H](NC(=O)[C@H](CC(=O)NOC(C)(C)C)NC(=O)CCc1ccccc1)C(=O)NCc1cccc2[nH]ccc12,170 nM
7,COC[C@H](NC(=O)[C@H](CC(=O)NOC(C)(C)C)NC(=O)CCc1ccccc1)C(=O)NCc1cccc2c1NCCC2,27200 nM
8,C[C@H](NC(=O)[C@H](CC(=O)NOC(C)(C)C)NC(=O)CCc1ccccc1)C(=O)NCc1cccc2ncccc12,12700 nM
9,COC[C@H](NC(=O)[C@H](CC(=O)NOC(C)(C)C)NC(=O)CCc1ccccc1)C(=O)NCc1cccc(OC)c1,101 nM
10,C[C@H](NC(=O)[C@H](CC(=O)NOC(C)(C)C)NC(=O)CCc1ccccc1)C(=O)NCc1ccnc2ccccc12,59000 nM

# Species on record: Homo sapiens
# Assay: Selectivity index, ratio of IC50 for inhibition of human constitutive 20S proteasome beta 5 chymotrypsin-like activity to IC50 for inhibition of human 20S immunoproteasome beta 5 chymotrypsin-like activity
# Conditions: not given
row,SMILES,Ratio IC50
1,COC[C@H](NC(=O)[C@H](CC(=O)NOC(C)(C)C)NC(=O)CCc1ccccc1)C(=O)NCc1cccc(OC)c1OC,2
2,COC[C@H](NC(=O)CCc1ccccc1)C(=O)N[C@@H](C)C(=O)NCc1cccc2ccccc12,> 5
3,COC[C@H](NC(=O)[C@H](CC(=O)NOC(C)(C)C)NC(=O)CCc1ccccc1)C(=O)NCc1cccc2cccnc12,12
4,COC[C@H](NC(=O)[C@H](CC(=O)N1CCC1)NC(=O)CCc1ccccc1)C(=O)NCc1cccc2ccccc12,> 7
5,NC(=O)C[C@H](NC(=O)CCc1ccccc1)C(=O)N[C@@H](Cc1ccc(F)cc1)C(=O)NCc1cccc2ccccc12,> 2.8
6,C[C@H](NC(=O)[C@H](CC(=O)NOC(C)(C)C)NC(=O)CCc1ccccc1)C(=O)NCc1cccc2[nH]ccc12,6
7,COC[C@H](NC(=O)[C@H](CC(=O)NOC(C)(C)C)NC(=O)CCc1ccccc1)C(=O)NCc1cccc2c1NCCC2,54
8,C[C@H](NC(=O)[C@H](CC(=O)NOC(C)(C)C)NC(=O)CCc1ccccc1)C(=O)NCc1cccc2ncccc12,11
9,COC[C@H](NC(=O)[C@H](CC(=O)NOC(C)(C)C)NC(=O)CCc1ccccc1)C(=O)NCc1cccc(OC)c1,7
10,C[C@H](NC(=O)[C@H](CC(=O)NOC(C)(C)C)NC(=O)CCc1ccccc1)C(=O)NCc1ccnc2ccccc12,23

# Biological target: T3, Proteasome subunit beta type-9 (Homo sapiens) (UniProt P28065)
# T3 sequence (whole entry): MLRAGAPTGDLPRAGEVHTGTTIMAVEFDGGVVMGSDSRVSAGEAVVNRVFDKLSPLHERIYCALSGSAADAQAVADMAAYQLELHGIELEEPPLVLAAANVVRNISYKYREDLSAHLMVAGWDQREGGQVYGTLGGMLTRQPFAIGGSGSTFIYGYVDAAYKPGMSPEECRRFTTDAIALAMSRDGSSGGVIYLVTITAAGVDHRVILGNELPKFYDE
# Assay: Inhibition of human 20S immunoproteasome beta 1 at 33.3 uM relative to control
# Conditions: not given
row,SMILES,inhibition
1,C[C@H](NC(=O)[C@H](CCC(=O)NC(C)(C)C)NC(=O)CCc1ccccc1)C(=O)NCc1ccc(F)c2ccccc12,< 50%

# Biological target: T4, Proteasome subunit beta type-10 (Homo sapiens) (UniProt P40306)
# T4 sequence (whole entry): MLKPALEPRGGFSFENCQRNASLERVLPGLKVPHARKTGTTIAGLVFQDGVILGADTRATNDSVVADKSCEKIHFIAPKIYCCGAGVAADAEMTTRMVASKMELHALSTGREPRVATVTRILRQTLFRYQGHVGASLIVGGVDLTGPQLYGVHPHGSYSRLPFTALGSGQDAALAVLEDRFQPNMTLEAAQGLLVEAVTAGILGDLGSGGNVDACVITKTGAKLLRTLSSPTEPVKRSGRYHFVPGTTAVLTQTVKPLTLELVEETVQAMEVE
# Assay: Inhibition of human 20S immunoproteasome beta 2 at 33.3 uM relative to control
# Conditions: not given
row,SMILES,inhibition
1,C[C@H](NC(=O)[C@H](CCC(=O)NC(C)(C)C)NC(=O)CCc1ccccc1)C(=O)NCc1ccc(F)c2ccccc12,< 50%

# Biological target: T1, Proteasome subunit beta type-8
# Assay: Inhibition of human 20S immunoproteasome beta 5 chymotrypsin-like activity in human KARPAS-1106P cells incubated for 2 hrs by proteasome-Glo assay
# Format: cell-based
# Conditions: not given
row,SMILES,IC50
1,C[C@H](NC(=O)[C@H](CCC(=O)NC(C)(C)C)NC(=O)CCc1ccccc1)C(=O)NCc1ccc(F)c2ccccc12,39 nM

# Tested on: not listed separately
# Assay: Inhibition of anti-CD3 antibody-stimulated T cell proliferation in human PBMCs
# Format: functional, tissue-based
# Conditions: PBMC
row,SMILES,EC50
1,C[C@H](NC(=O)[C@H](CCC(=O)NC(C)(C)C)NC(=O)CCc1ccccc1)C(=O)NCc1ccc(F)c2ccccc12,44 nM

# Biological target: Trypsin (Homo sapiens) (UniProt P07477+P07478+P35030)
# Assay: Inhibition of trypsin (unknown origin) at 11.1 to 100 uM
# Conditions: dose 11.1-100 µM
row,SMILES,inhibition
1,C[C@H](NC(=O)[C@H](CCC(=O)NC(C)(C)C)NC(=O)CCc1ccccc1)C(=O)NCc1ccc(F)c2ccccc12,inactive

# Biological target: Procathepsin L (Homo sapiens) (UniProt P07711)
# Assay: Inhibition of cathepsin L (unknown origin) at 11.1 to 100 uM
# Conditions: dose 11.1-100 µM
# Chain of Procathepsin L (Homo sapiens) (P07711 114-333 limits assumed): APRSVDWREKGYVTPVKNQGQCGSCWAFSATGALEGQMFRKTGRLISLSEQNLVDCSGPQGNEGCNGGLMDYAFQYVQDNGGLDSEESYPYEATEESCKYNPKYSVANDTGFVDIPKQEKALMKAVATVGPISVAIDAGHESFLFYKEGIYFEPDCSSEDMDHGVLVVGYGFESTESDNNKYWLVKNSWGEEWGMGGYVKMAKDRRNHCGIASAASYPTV
row,SMILES,inhibition
1,C[C@H](NC(=O)[C@H](CCC(=O)NC(C)(C)C)NC(=O)CCc1ccccc1)C(=O)NCc1ccc(F)c2ccccc12,inactive

# Species on record: Homo sapiens
# Assay: Inhibition of alpha-chymotrypsin (unknown origin) at 11.1 to 100 uM
# Conditions: dose 11.1-100 µM
row,SMILES,inhibition
1,C[C@H](NC(=O)[C@H](CCC(=O)NC(C)(C)C)NC(=O)CCc1ccccc1)C(=O)NCc1ccc(F)c2ccccc12,inactive

# Biological target: proteasome subunit beta type-6, β1c, PSMB6 (Homo sapiens) (UniProt P28072)
# Assay: Inhibition of human 20S constitutive proteasome beta 1 at 33.3 uM relative to control
# Conditions: not given
# Chain of proteasome subunit beta type-6, β1c, PSMB6 (Homo sapiens) (P28072 whole entry, looked up): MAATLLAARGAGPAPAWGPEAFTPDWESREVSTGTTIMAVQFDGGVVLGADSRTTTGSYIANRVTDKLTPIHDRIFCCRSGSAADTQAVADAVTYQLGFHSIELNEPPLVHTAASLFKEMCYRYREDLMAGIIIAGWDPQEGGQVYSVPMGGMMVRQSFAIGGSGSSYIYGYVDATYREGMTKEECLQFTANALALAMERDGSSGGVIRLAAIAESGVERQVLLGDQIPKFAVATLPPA
row,SMILES,inhibition
1,C[C@H](NC(=O)[C@H](CCC(=O)NC(C)(C)C)NC(=O)CCc1ccccc1)C(=O)NCc1ccc(F)c2ccccc12,< 50%

# Biological target: proteasome subunit beta type-7, β2c, PSMB7 (Homo sapiens) (UniProt Q99436)
# Assay: Inhibition of human 20S constitutive proteasome beta 2 at 33.3 uM relative to control
# Conditions: not given
# Chain of proteasome subunit beta type-7, β2c, PSMB7 (Homo sapiens) (Q99436 whole entry, looked up): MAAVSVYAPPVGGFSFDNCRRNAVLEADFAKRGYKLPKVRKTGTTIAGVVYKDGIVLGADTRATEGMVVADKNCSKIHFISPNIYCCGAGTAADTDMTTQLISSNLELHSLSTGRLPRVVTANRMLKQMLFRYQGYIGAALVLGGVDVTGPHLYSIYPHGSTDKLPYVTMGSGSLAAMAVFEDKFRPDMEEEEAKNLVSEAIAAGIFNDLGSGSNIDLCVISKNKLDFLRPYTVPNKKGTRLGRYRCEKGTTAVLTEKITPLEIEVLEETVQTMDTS
row,SMILES,inhibition
1,C[C@H](NC(=O)[C@H](CCC(=O)NC(C)(C)C)NC(=O)CCc1ccccc1)C(=O)NCc1ccc(F)c2ccccc12,< 50%
